# Measurements: ChEMBL document CHEMBL2086366, “Chemical optimization of new ligands of the low-density lipoprotein receptor as potential vectors for central nervous system targeting” (J Med Chem, 2012)
# Where a SMILES comes first, the peptide text is derived from it. Bridges are numbered along the chain shown (N, C = ends).
# Tested on: Mus musculus
# Assay: Biodistribution in iv dosed dorsal spinal cord of C57-B16 mouse after 10 mins by real time biphoton microscopic analysis
# Assay type: ADME, organism-based
# Settings: in vivo; call rule not given here
# How it was run: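 C57-Bl6 mice (>7 weeks) anesthetized with ketamine-xylazine (100 mg/kg, 10 mg/kg), T13 laminectomy; 200 μL Rhodamine Red-X-labelled peptide (167 μM in DMSO + PBS) given iv, sometimes with 70 kDa fluorescein dextran. Two-photon imaging (840 nm excitation) of superficial dorsal spinal cord (first 100 μm) from 10 min after injection; scrambled peptide and free dye as controls.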
row,Molecule,Drug uptake
1,CSCC[C@@H]1NC(=O)[C@H](NC(C)=O)CSSC[C@@H](C(N)=O)NC(=O)CNC(=O)[C@H](CCCNC(=N)N)NC(=O)[C@H](CC(C)C)NC(=O)[C@H](CCCNC(=N)N)NC(=O)[C@@H]2CCCN2C1=O,Active

# Tested on: not listed separately
# Assay: Half life in Swiss mouse plasma
# Assay type: ADME, cell-free
# Settings: not given
# How it was run: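 Peptide in 0.9% NaCl was spiked into freshly collected Swiss mouse blood at 2 μM nominal (n = 3) and kept at 37 °C for 0, 0.5, 1, 2, 5 and 8 h. Plasma was separated, acidified with formic acid, and protein precipitated with acetonitrile. Analysis was by LC-MS/MS (positive ESI), LLOQ 25-50 nM.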
row,Molecule,half-life [h]
1,CSCC[C@@H]1NC(=O)[C@@H](NC(C)=O)C(C)(C)SSC[C@@H](C(N)=O)NC(=O)CN(C)C(=O)[C@H](CCCNC(=N)N)NC(=O)[C@H](CC(C)C)NC(=O)[C@H](CCCNC(=N)N)NC(=O)[C@@H]2CSCN2C1=O,2.9
2,CSCC[C@@H]1NC(=O)[C@@H](NC(C)=O)C(C)(C)SSC[C@@H](C(N)=O)NC(=O)CNC(=O)[C@H](CCCNC(=N)N)NC(=O)[C@H](CC(C)C)NC(=O)[C@H](CCCNC(=N)N)NC(=O)[C@@H]2CCCCN2C1=O,2.99
3,CSCC[C@@H]1NC(=O)[C@@H](NC(C)=O)CSSC[C@@H](C(N)=O)NC(=O)CNC(=O)[C@H](CCCNC(=N)N)NC(=O)[C@H](CC(C)C)NC(=O)[C@H](CCCNC(=N)N)NC(=O)[C@@H]2CCCN2C1=O,1.47
4,CSCC[C@@H]1NC(=O)[C@H](NC(C)=O)C(C)(C)SSC[C@@H](C(N)=O)NC(=O)CNC(=O)[C@H](CCCNC(=N)N)NC(=O)[C@H](CC(C)C)NC(=O)[C@H](CCCNC(=N)N)NC(=O)[C@@H]2CCCCN2C1=O,1.7
5,CSCC[C@@H]1NC(=O)[C@H](NC(C)=O)CSSC[C@@H](C(N)=O)NC(=O)CNC(=O)[C@H](CCCNC(=N)N)NC(=O)[C@H](CC(C)C)NC(=O)[C@H](CCCNC(=N)N)NC(=O)[C@@H]2CCCN2C1=O,3.03
6,CSCC[C@@H]1NC(=O)[C@H](NC(C)=O)CSSC[C@@H](C(N)=O)NC(=O)CN(C)C(=O)[C@H](CCCNC(=N)N)NC(=O)[C@H](CC(C)C)NC(=O)[C@H](CCCNC(=N)N)NC(=O)[C@@H]2CSCN2C1=O,2.26
7,CSCC[C@@H]1NC(=O)[C@H](NC(C)=O)CSSC[C@@H](C(N)=O)NC(=O)CNC(=O)[C@H](CCCNC(=N)N)NC(=O)[C@H](CC(C)C)NC(=O)[C@H](CCCNC(=N)N)NC(=O)[C@@H]2CSCN2C1=O,1.8

# Biological target: Low-density lipoprotein receptor (Homo sapiens) (UniProt P01130)
# Sequence (P01130 whole entry, the tested form may be a part): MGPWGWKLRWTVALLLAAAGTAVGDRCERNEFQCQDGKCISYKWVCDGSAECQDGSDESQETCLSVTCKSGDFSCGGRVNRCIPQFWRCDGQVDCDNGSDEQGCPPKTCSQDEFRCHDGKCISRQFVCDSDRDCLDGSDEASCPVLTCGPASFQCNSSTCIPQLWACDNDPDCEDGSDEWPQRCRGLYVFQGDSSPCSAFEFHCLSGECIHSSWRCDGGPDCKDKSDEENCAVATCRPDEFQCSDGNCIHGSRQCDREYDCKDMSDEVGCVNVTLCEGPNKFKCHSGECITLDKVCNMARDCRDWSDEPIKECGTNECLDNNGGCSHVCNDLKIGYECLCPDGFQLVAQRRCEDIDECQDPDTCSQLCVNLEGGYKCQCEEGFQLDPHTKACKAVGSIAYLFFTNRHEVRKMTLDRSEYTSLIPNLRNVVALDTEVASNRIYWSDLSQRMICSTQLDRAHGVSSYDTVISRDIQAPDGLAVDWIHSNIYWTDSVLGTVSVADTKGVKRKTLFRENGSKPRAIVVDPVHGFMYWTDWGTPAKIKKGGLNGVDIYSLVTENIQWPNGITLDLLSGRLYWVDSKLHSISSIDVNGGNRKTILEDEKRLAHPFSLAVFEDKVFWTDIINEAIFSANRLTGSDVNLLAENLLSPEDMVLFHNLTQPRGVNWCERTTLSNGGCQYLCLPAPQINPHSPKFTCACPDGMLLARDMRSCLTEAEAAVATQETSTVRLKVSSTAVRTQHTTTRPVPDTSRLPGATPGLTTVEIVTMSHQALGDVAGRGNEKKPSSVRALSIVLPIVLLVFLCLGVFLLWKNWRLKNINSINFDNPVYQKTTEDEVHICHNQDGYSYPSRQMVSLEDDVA
# Assay: Displacement of S-tagged Ac-DSGL[CMPRLRGC]cDPR-NH2 from human DsRed2-fused LDLR expressed in CHO cells at 10 uM after 1 hr by FRET assay
# Assay type: cell-based
# Settings: not given
# How it was run: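 CHO cells stably expressing hLDLR-DsRed2 (Ham-F12, 5% FBS, Geneticin) at 800 000 cells/well were incubated in triplicate with S-tagged reference peptide (10 μM) plus test peptide (10 μM) in Ham-F12/1% BSA, 1 h, 37 °C. Scrambled and untagged peptide controls were included; values are means of at least three points.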
row,Molecule,inhibition [%]
1,CSCC[C@@H]1NC(=O)[C@@H](NC(=O)[C@H](CC(C)C)NC(=O)CNC(=O)[C@H](CO)NC(=O)[C@H](CC(=O)O)NC(C)=O)CSSC[C@@H](C(=O)N[C@@H](CC(=O)O)C(=O)N2CCC[C@H]2C(=O)N[C@@H](CCCNC(=N)N)C(N)=O)NC(=O)CNC(=O)[C@H](CCCNC(=N)N)NC(=O)[C@H](CC(C)C)NC(=O)[C@H](C)NC(=O)[C@@H]2CCCN2C1=O (Ac-DSGLCMPALRGCDPR-NH2; disulfide 5-12),0
2,CSCC[C@@H]1NC(=O)[C@@H](NC(=O)[C@H](CC(C)C)NC(=O)CNC(=O)[C@H](CO)NC(=O)[C@H](CC(=O)O)NC(C)=O)CSSC[C@@H](C(=O)N[C@@H](CC(=O)O)C(=O)N2CCC[C@H]2C(=O)N[C@@H](C)C(N)=O)NC(=O)CNC(=O)[C@H](CCCNC(=N)N)NC(=O)[C@H](CC(C)C)NC(=O)[C@H](CCCNC(=N)N)NC(=O)[C@@H]2CCCN2C1=O (Ac-DSGLCMPRLRGCDPA-NH2; disulfide 5-12),55
3,CSCC[C@@H]1NC(=O)[C@@H](NC(=O)[C@H](CC(C)C)NC(=O)CNC(=O)[C@H](CO)NC(=O)[C@H](CC(=O)O)NC(C)=O)CSSC[C@@H](C(=O)N[C@@H](CC(=O)O)C(=O)N2CCC[C@H]2C(=O)N[C@@H](CCCNC(=N)N)C(N)=O)NC(=O)CNC(=O)[C@H](CCCNC(=N)N)NC(=O)[C@H](C)NC(=O)[C@H](CCCNC(=N)N)NC(=O)[C@@H]2CCCN2C1=O (Ac-DSGLCMPRARGCDPR-NH2; disulfide 5-12),35
4,CSCC[C@@H]1NC(=O)[C@@H](NC(=O)[C@H](CC(C)C)NC(=O)CNC(=O)[C@H](CO)NC(=O)[C@H](CC(=O)O)NC(C)=O)CSSC[C@@H](C(=O)N[C@@H](C)C(=O)N2CCC[C@H]2C(=O)N[C@@H](CCCNC(=N)N)C(N)=O)NC(=O)CNC(=O)[C@H](CCCNC(=N)N)NC(=O)[C@H](CC(C)C)NC(=O)[C@H](CCCNC(=N)N)NC(=O)[C@@H]2CCCN2C1=O (Ac-DSGLCMPRLRGCAPR-NH2; disulfide 5-12),70
5,CSCC[C@@H]1NC(=O)[C@@H](NC(=O)[C@H](CC(C)C)NC(=O)CNC(=O)[C@H](CO)NC(=O)[C@H](CC(=O)O)NC(C)=O)CSSC[C@@H](C(=O)N[C@@H](CC(=O)O)C(=O)N2CCC[C@H]2C(=O)N[C@@H](CCCNC(=N)N)C(N)=O)NC(=O)CNC(=O)[C@H](CCCNC(=N)N)NC(=O)[C@H](CC(C)C)NC(=O)[C@H](CCCNC(=N)N)NC(=O)[C@H](C)NC1=O (Ac-DSGLCMARLRGCDPR-NH2; disulfide 5-12),3
6,Ac-DSGLAMPRLRGCDPR-NH2,0
7,CSCC[C@@H]1NC(=O)[C@@H](NC(=O)[C@H](CC(C)C)NC(=O)CNC(=O)[C@H](CO)NC(=O)[C@H](C)NC(C)=O)CSSC[C@@H](C(=O)N[C@@H](CC(=O)O)C(=O)N2CCC[C@H]2C(=O)N[C@@H](CCCNC(=N)N)C(N)=O)NC(=O)CNC(=O)[C@H](CCCNC(=N)N)NC(=O)[C@H](CC(C)C)NC(=O)[C@H](CCCNC(=N)N)NC(=O)[C@@H]2CCCN2C1=O (Ac-ASGLCMPRLRGCDPR-NH2; disulfide 5-12),55
8,CSCC[C@@H]1NC(=O)[C@@H](NC(=O)[C@H](CC(C)C)NC(=O)CNC(=O)[C@H](CO)NC(=O)[C@H](CC(=O)O)NC(C)=O)CSSC[C@@H](C(=O)N[C@@H](CC(=O)O)C(=O)N[C@@H](C)C(=O)N[C@@H](CCCNC(=N)N)C(N)=O)NC(=O)CNC(=O)[C@H](CCCNC(=N)N)NC(=O)[C@H](CC(C)C)NC(=O)[C@H](CCCNC(=N)N)NC(=O)[C@@H]2CCCN2C1=O (Ac-DSGLCMPRLRGCDAR-NH2; disulfide 5-12),52
9,CSCC[C@@H]1NC(=O)[C@@H](NC(=O)[C@H](CC(C)C)NC(=O)CNC(=O)[C@H](CO)NC(=O)[C@H](CC(=O)O)NC(C)=O)CSSC[C@@H](C(=O)N[C@@H](CC(=O)O)C(=O)N2CCC[C@H]2C(=O)N[C@@H](CCCNC(=N)N)C(N)=O)NC(=O)CNC(=O)[C@H](C)NC(=O)[C@H](CC(C)C)NC(=O)[C@H](CCCNC(=N)N)NC(=O)[C@@H]2CCCN2C1=O (Ac-DSGLCMPRLAGCDPR-NH2; disulfide 5-12),2
